# Source: PubChem
# B2AR ag – activates human beta-2 adrenergic receptor causing internalization; Am2.2-beta2AR cells, FAP receptor internalization, flow cytometry; P07550; 340,000 compounds, 0.43% hits; response, % (concentration not given with the values);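 active = response above a set limit, near 3 SD of response in nonfluorescent compounds, cut at about 42% in these data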
# TLR9-MyD88 block – blocks human TLR9 binding to MyD88. Q9NR96+Q99836. CHO BLA complementation TLR9-MyD88, CCF4 FRET ratio. inhibition, % at 4.98 µM. 340,000 compounds, 0.21% hits;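 active = inhibition above the mean over all tested compounds plus 3 SD, cut at about 21% in these data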
# NOD2-RIPK2 inh – NOD2-RIPK2 protein interaction inhibition. CHO BLA complementation NOD2-RIPK2, CCF4 ratio. inhibition, % at 4.98 µM. O43353. 360,000 compounds, 0.38% hits; in the data active = inhibition above about 21%
# Target sequence (O43353 whole entry, looked up): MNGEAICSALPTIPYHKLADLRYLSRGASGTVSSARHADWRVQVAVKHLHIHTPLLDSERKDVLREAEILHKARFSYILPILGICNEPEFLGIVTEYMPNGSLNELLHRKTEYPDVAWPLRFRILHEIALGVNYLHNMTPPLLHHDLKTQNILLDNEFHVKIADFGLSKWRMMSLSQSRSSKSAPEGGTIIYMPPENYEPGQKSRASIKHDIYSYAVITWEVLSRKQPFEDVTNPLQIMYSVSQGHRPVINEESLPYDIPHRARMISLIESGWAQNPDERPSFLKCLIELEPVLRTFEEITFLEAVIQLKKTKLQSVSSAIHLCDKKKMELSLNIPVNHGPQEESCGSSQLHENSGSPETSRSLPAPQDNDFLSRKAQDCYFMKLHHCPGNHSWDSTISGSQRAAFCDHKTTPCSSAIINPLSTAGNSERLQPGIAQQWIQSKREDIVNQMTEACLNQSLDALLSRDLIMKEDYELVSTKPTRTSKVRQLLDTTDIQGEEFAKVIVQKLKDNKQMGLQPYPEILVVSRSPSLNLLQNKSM
# Dynein transport – dynein cargo transport inhibition; 3617.4 mouse cells, GR-EGFP nuclear translocation imaging; test concentration mostly 20 µM; stimulated with dexamethasone, 1 µM; hits give low values; z-score, hits read low; 220,000 compounds, 0.47% hits;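 active = plate z-score of nuclear minus cytoplasmic receptor signal below a set negative limit, without overly bright fluorescence or cell loss, cut at about -3.5 in these data, passing the limit was not always enough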;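 also: z-score of nuclear minus cytoplasmic ring GR-EGFP intensity difference per well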
#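 medium = tetracycline-free induction medium containing charcoal-stripped FBS | probe or stimulus = dexamethasone, 1.0 µM final | timing = 48 h induction, then 1 h compound, then 30 min agonist, 37 °C | detection = automated 10x imaging of fixed Hoechst-stained cells | read-out basis = nuclear versus cytoplasmic GR-EGFP signal, averaged per well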
# ABHD5 PLIN5 PPI – blocks binding of human ABHD5 to perilipin-5 | Q00G26+Q8WTS1 | Split G. princeps luciferase complementation, luminescence, 4 h | inhibition, % at 4 µM | 360,000 compounds, 0.78% hits;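 active = inhibition above the mean inhibition across every tested compound plus 3 SD, cut at about 22% in these data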
# TLR4-MyD88 BLA – inhibitors of human TLR4-MyD88 binding | HeLa CL3-4 TLR4/MyD88 BLA complementation, FRET ratio | inhibition, % at 8.4 µM | 200,000 compounds, 0.18% hits | AID 861; in the data active = inhibition above about 25%
# ABHD5 PLIN5 conf – ABHD5-PLIN5 interaction inhibition, confirmed | 2,200 compounds, 67% hits | shares compounds with ABHD5 PLIN5 PPI | inhibition, % at 4 µM | biochemical ABHD5-PLIN5 interaction, luminescence; in the data active = inhibition above about 23%
# HNF4 counter – HNF4 split-luciferase signal hit, counter-screen. shares compounds with ABHD5 PLIN5 PPI. HNF4 dimerization, luminescence, biochemical. inhibition, % at 4 µM. 2,200 compounds, 77% hits;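 active = mean inhibition across replicate wells exceeding the computed hit threshold, cut at about 13% in these data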;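 also: light from luciferase halves that rejoin when HNF4 fusion proteins dimerize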
# A number is an active result; - = inactive; . = not tested or not shown. The list is not random: actives were taken first. Their share in the collection is about 1.6%.
SMILES,B2AR ag,TLR9-MyD88 block,NOD2-RIPK2 inh,Dynein transport,ABHD5 PLIN5 PPI,TLR4-MyD88 BLA,ABHD5 PLIN5 conf,HNF4 counter
CC(C)(C)NC(=O)C(c1cccc2ccccc12)n1c(=O)c(-c2ccco2)nc2ccccc21 (configuration not stated),.,.,-,.,67,.,69,13
COc1cccc(/C=C/C(=O)c2ccc(NC3=NCCCS3)cc2)c1,-,-,-,-,44.8,-,73.8,63.2
CC(=O)Nc1ccc(C(=O)/C=C/c2ccco2)cc1,-,-,-,-,29.1,-,51.8,57.0
O=C(O)c1cccc(S(=O)(=O)Nc2ccc3oc(=O)sc3c2)c1,-,-,-,-,63,-,-,42
CCOC(=O)Cc1csc(NC(=O)NC2(C(F)(F)F)Oc3ccc(Cl)cc3O2)n1 (configuration not stated),-,-,-,-,25,-,54,60
O=C(C#Cc1ccccc1)c1ccccc1,.,-,-,.,25,.,78,107
COc1ccc(C(C(=O)NC(C)(C)C)n2c(=O)c(-c3ccco3)nc3ccccc32)cc1 (configuration not stated),.,.,-,.,72.9,.,62.7,25.6
CCN(CC)C(=O)N1CCN(C)CC1,-,-,-,.,38,.,80,37
O=C(C=Cc1ccccc1)c1cccs1,-,-,-,.,59,.,71,64
C#CCOCCOCCOCCNc1nc(N2CCN(C(=O)CCCCCCCCCCNC(=O)Cn3cc(CCCCCN)nn3)CC2)nc(N2CCN(C(=O)CCCCCCCCCCNC(=O)[C@@H](CCC(=O)O)n3cc(CCCCCN)nn3)CC2)n1,-,-,-,.,-,.,.,.
CC(C)C(Cl)=NOC(=O)Nc1ccc(S(N)(=O)=O)cc1,-,-,-,.,28.9,.,68.5,87.2
O=C(NCc1ccco1)c1cnn2c(C(F)(F)F)cc(-c3cccs3)nc12,-,-,-,-,24,-,25,47
CCOC(=O)c1c(CSC(=N)N)n(-c2ccccc2)c2cc(Br)c(OC(C)=O)cc12,-,-,-,-,32,.,29,30
CCc1nc2ccc(C(=O)Nc3ccc(OC)c(OC)c3)cn2c1N(C)C(=O)Cc1ccccc1,.,.,-,.,-,.,.,.
CC(=O)Nc1ccc(S(=O)(=O)Nc2nc3ccccc3nc2Nc2cccc(O)c2)cc1,-,-,-,-,-,.,.,.
O=C1NC(Cc2ccc(O)cc2)c2nc3cc(F)c(F)cc3c(=O)n2-c2ncccc21 (configuration not stated),.,-,-,.,-,.,.,.
C[C@@H]1[C@@H](Sc2ccccc2)CC(=O)O[C@@H]1c1ccc(-c2ccccc2)cc1,-,-,-,.,-,.,.,.
CCCCCNC(=O)C(c1cccc2ccccc12)n1c(=O)c(-c2ccco2)nc2ccccc21 (configuration not stated),.,.,-,.,84,.,82,35
C=C1C(=O)O[C@H]2C[C@H]1[C@@H](OC(C)=O)C/C(C)=C/CC/C(C)=C\CC[C@]2(C)O,-,-,-,.,70.5,.,87.7,63.7
Cn1c(=O)c2ncn(C)c2n(C)c1=O,-,-,-,.,-,.,.,.
CCOC(=O)c1ccc(N2C(=O)CC(Sc3nc(C)cc(C)n3)C2=O)cc1 (configuration not stated),-,-,-,.,-,.,.,.
Cn1c(=O)c(Nc2ccc(O)cc2)c2c3c(cccc31)C(=O)c1ccccc1-2,-,-,-,-,25,-,22,20
Cc1[nH]c2ccccc2c1/C=N/NC(=O)c1cccc(Br)c1,-,-,-,.,-,.,.,.
CCc1nnc(NC(=O)c2c(-c3ccccc3)noc2C)s1,-,-,-,.,-,.,.,.
CN(C)C(=O)C#Cc1ccccc1,-,-,-,-,-,.,.,.
CCOc1ccc(NC(=O)Cn2sc3nc(C)cc(C)c3c2=O)cc1,-,-,26.9,-,64.3,.,45.1,105.3
C#CCOCCOCCOCCNc1nc(N2CCN(C(=O)CCCCCCCCCCNC(=O)[C@H](CCCCN)n3cc(CCCC(=O)O)nn3)CC2)nc(N2CCN(C(=O)CCCCCCCCCCNC(=O)[C@@H]([C@H](C)O)n3cc(C)nn3)CC2)n1,-,-,-,.,37,.,-,-
